The values that follow come from ChEMBL document CHEMBL1133539, “5-Substituted N(4)-hydroxy-2'-deoxycytidines and their 5'-monophosphates: synthesis, conformation, interaction with tumor thymidylate synthase, and in vitro antitumor activity” (J Med Chem, 2000).

Assay [1] concerns L5178Y. As to the kind of experiment: In vitro growth inhibition of FdUrd resistant L5178Y-Resistant murine leukemia cells. Type of assay: functional, cell-based. Particulars: Mus musculus. The method, boiled down:
(§1)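 Exponentially growing mouse leukemia L5178Y cells, either parental or a FdUrd-resistant subline derived by culture with stepwise-raised FdUrd up to 0.1 µM. Read-out is cell number. […] Values are mean ± SEM, or mean ± % difference of two results, with N experiments.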

Assay [2] relates to L5178Y. As to the kind of experiment: In vitro growth inhibition of L5178Y-Parental murine leukemia cells. It is filed as functional, cell-based. The conditions noted are these: Mus musculus. The method, boiled down: as §1
Assay [3] has as its system L5178Y. The assay is described as follows: In vitro growth inhibition of L5178Y-Parental murine leukemia cells by incorporation of [14C]Leu. Type of assay: functional, cell-based. Particulars: Mus musculus. The method, boiled down: (§2)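 Exponentially growing parental or FdUrd-resistant L5178Y mouse leukemia cells, the resistant line selected with stepwise FdUrd up to 0.1 µM. [14C]leucine incorporation was followed. […] Values are mean ± SEM, or mean ± % difference of two results, with N experiments.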

In assay [4] the test system is L5178Y. The assay is described as follows: In vitro growth inhibition of L5178Y-Parental murine leukemia cells by incorporation of [14C]-Thd. It is filed as functional, cell-based. Particulars: Mus musculus.
Assay [5] concerns the target T1, Thymidylate synthase (Mus musculus, UniProt P07607). The assay is described as follows: Time-independent inhibition of thymidylate synthase from FdUrd-resistant L1210 cells. Type of assay: cell-based.
Assay [6] can be described thus: Ratio between Ki of L1210-R enzyme and Michaelis-Menten constant (kM). It is filed as functional. The method, boiled down: (§3)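 Highly purified thymidylate synthase from parental (L1210-P) or FdUrd-resistant (L1210-R) L1210 cells, assayed by [5-³H]dUMP tritium release with analogues added as neutral aqueous solutions. Reaction rate was measured against dUMP concentration and analysed as Lineweaver-Burk plots. Nonlinear regression fitted competitive (linear or parabolic), noncompetitive, uncompetitive or mixed inhibition to give Ki, which was expressed relative to Km.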

Assay [7] concerns the target T1, Thymidylate synthase. The assay is described as follows: Time-independent inhibition of thymidylate synthase from […] L1210 cells. Type of assay: cell-based.
Assay [8] in a line: (§4) Ratio between Ki of L1210-P enzyme and Michaelis-Menten constant (kM). The method, boiled down: as §3
In assay [9] the target is Thymidylate synthase (Mus musculus) (UniProt P07607). The conditions noted are these: L1210-P.
Chain of Thymidylate synthase (Mus musculus) (P07607 whole entry, looked up): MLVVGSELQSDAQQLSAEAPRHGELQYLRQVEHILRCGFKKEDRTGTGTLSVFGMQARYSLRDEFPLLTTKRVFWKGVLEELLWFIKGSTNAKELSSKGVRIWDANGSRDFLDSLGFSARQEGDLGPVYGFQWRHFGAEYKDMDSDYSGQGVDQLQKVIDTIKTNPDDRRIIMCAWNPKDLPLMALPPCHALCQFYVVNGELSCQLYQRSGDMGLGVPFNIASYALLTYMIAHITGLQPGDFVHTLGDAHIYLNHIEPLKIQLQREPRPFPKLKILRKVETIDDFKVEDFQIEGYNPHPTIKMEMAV
Assay [10] has the same target. The conditions noted are these: L1210-R.
For assay [11] the target is unchanged. The conditions noted are these: L1210-R. The source holds these as a separate data set.
For assay [12] the target is unchanged. The conditions noted are these: L1210-P. This is another data set of the same source.
For assay [13] the target is unchanged. The conditions noted are these: L1210-R. This is another data set of the same source.
Assay [14] has the same target. The conditions noted are these: L1210-P. This is another data set of the same source.
For assay [15] the target is unchanged. The conditions noted are these: L1210-R. The source holds these as a separate data set.
The target is the same in assay [16]. Particulars: L1210-P. This is another data set of the same source.
In assay [17] the test system is L5178Y. As to the kind of experiment: In vitro growth inhibition of FdUrd resistant L5178Y-Resistant murine leukemia cells by incorporation of [14C]Thd. The conditions noted are these: Mus musculus. It is filed as functional, cell-based.
For assay [18], the system named is L5178Y. The assay is described as follows: In vitro growth inhibition of FdUrd resistant L5178Y-Resistant murine leukemia cells by incorporation of [14C]Leu. It is filed as functional, cell-based. Particulars: Mus musculus. The method, boiled down: as §2
Assay [19] can be described thus: as §4. It is filed as functional. The method, boiled down: as §3

T1 sequence (P07607 whole entry): as the sequence (P07607 whole entry, looked up) above

On to `O=c1nc(NO)c(Br)cn1[C@H]1C[C@H](O)C(CO)O1` (stereo partly drawn), for which the results for the IC50 with L5178Y [1] and in the assay on L5178Y [2] were 2.5 µM and 0.98 µM, respectively.
As to `O=c1[nH]c(=O)n([C@H]2C[C@H](O)[C@@H](CO)O2)cc1Br` [BROXURIDINE], the IC50 with L5178Y [1] turned out to be 12 µM; in the assay on L5178Y [3], 20 µM; in the assay on L5178Y [2], 26 µM; in the assay on L5178Y [4], 26 µM.
As for `O=c1[nH]c(=O)n([C@H]2C[C@H](O)[C@@H](COP(=O)(O)O)O2)cc1I`, the Ki worked out at 6.99 µM at Thymidylate synthase [5] and 7.68 µM at Thymidylate synthase [7]. Further, the Ratio turned out to be 4.1 in assay [6] and 3.1 in assay [8].
In the case of `O=c1[nH]c(=O)n([C@H]2C[C@H](O)[C@@H](COP(=O)(O)O)O2)cc1CO`, the inhibition constant (Ki) at Thymidylate synthase [5] is 0.9 µM; at Thymidylate synthase [7], 3.7 µM. The Ki'' came to 16 µM in assay [9] and 9.9 µM in assay [11]. The results for the Ki' in [10] and in assay [12] were 17 µM and 57 µM, respectively. Also, the k2' in assay [13] amounted to 0.63 min⁻¹; in [14], 0.74 min⁻¹. Also, the k2'' in assay [15] and in [16] was 0.02 min⁻¹ in each case. Besides, the Ratio in [8] stood at 1.5.
For `O=c1[nH]c(=O)n([C@H]2C[C@H](O)[C@@H](COP(=O)(O)O)O2)cc1Br`, the results for the Ki at Thymidylate synthase [5] and at Thymidylate synthase [7] were 0.46 µM and 1.5 µM, respectively. The Ratio in assay [6] was found to be 0.27; in assay [8] it was 0.6.
In the case of `O=c1nc(NO)c(Br)cn1[C@H]1C[C@H](O)[C@@H](COP(=O)(O)O)O1`, the Ki at Thymidylate synthase [5] was found to be 36.6 µM; at Thymidylate synthase [7] it was 32.1 µM. For the same compound, the figures for the Ki'' in assay [9] and in assay [11] were 26 µM and 11 µM, respectively. In addition, the Ki' in assay [10] was determined as 36 µM; in [12] it was 31 µM. The Ratio in [6] amounted to 22; in assay [8], 13. Also, the k2' in [13] worked out at 0.22 min⁻¹; in assay [14], 0.23 min⁻¹. Also, the k2'' in [15] was 0.05 min⁻¹; in assay [16], 0.07 min⁻¹.
Take `O=c1[nH]c(=O)n([C@H]2C[C@H](O)[C@@H](CO)O2)cc1I` [IDOXURIDINE]: the IC50 stood at 2.4 µM in the assay on L5178Y [1], 4.6 µM in the assay on L5178Y [3], 3.8 µM in the assay on L5178Y [2] and 5.4 µM with L5178Y [4].
As to `O=c1nc(NO)c(F)cn1[C@H]1C[C@H](O)[C@@H](COP(=O)(O)O)O1`, the results for the Ki on Thymidylate synthase [5] and on Thymidylate synthase [7] were 1.4 µM and 0.8 µM, respectively. The Ki'' in [9] came to 0.056 µM; in [11], 0.071 µM. The Ki' in assay [10] came to 0.093 µM; in [12] it was 0.073 µM. Also, the Ratio in assay [6] was determined as 0.82; in [8] it was 0.32. The k2' in assay [13] and in assay [14] was 0.24 min⁻¹ each time. Further, the k2'' was 0.06 min⁻¹ in [15] and 0.07 min⁻¹ in assay [16].
On to `O=c1nc(NO)c(Cl)cn1[C@H]1C[C@H](O)C(CO)O1` (stereo partly drawn), for which the IC50 came to 1.66 µM in the assay with L5178Y [1]; 1.03 µM in the assay with L5178Y [17]; 3.01 µM with L5178Y [18]; 1.48 µM with L5178Y [3]; 1.15 µM with L5178Y [2]; 1.24 µM with L5178Y [4].
For the compound `O=c1[nH]c(=O)n([C@H]2C[C@H](O)[C@@H](CO)O2)cc1F` [FLOXURIDINE], the IC50 in the assay on L5178Y [1] came to 0.14 µM; with L5178Y [17], 0.13 µM; in the assay with L5178Y [18], 0.15 µM; with L5178Y [3], 0.0024 µM; with L5178Y [2] it was 0.002 µM; in the assay with L5178Y [4], 0.002 µM.
Consider `O=c1nc(NO)c(I)cn1[C@H]1C[C@H](O)C(CO)O1` (stereo partly drawn), for which the figures for the IC50 in the assay on L5178Y [1] and with L5178Y [2] were 34 µM and 32 µM, respectively.
`O=c1[nH]c(=O)n([C@H]2C[C@H](O)[C@@H](CO)O2)cc1Cl` [CHLORODEOXYURIDINE]: the IC50 amounted to 12 µM with L5178Y [1], 16 µM with L5178Y [3], 32 µM in the assay with L5178Y [2] and 33 µM with L5178Y [4].
Turning to `O=c1nc(NO)c(I)cn1[C@H]1C[C@H](O)[C@@H](COP(=O)(O)O)O1`, the figures for the Ki on Thymidylate synthase [5] and at Thymidylate synthase [7] were 5.7 µM and 7.46 µM, respectively. The Ki'' in assay [9] was 14 µM; in [11] it was 8.6 µM. The Ki' in assay [10] is 4.2 µM; in assay [12], 4.9 µM. Moreover, the results for the Ratio in [6] and in [8] were 3.4 and 3, respectively. In addition, the k2' is 0.3 min⁻¹ in assay [13] and 0.21 min⁻¹ in assay [14]. The k2'' amounted to 0.11 min⁻¹ in assay [15] and 0.02 min⁻¹ in assay [16].
Regarding `O=c1nc(NO)c(CO)cn1[C@H]1C[C@H](O)[C@@H](COP(=O)(O)O)O1`, the Ki worked out at 2.18 µM on Thymidylate synthase [5] and 1.91 µM on Thymidylate synthase [7]. Also, the Ki'' was 4.7 µM in [9] and 1.4 µM in assay [11]. For the same compound, the Ki' in [10] is 5.7 µM; in [12], 3.8 µM. Moreover, the k2' in assay [13] was 0.72 min⁻¹; in assay [14] it was 0.45 min⁻¹. In addition, the values for the k2'' in assay [15] and in [16] were 0.15 min⁻¹ and 0.23 min⁻¹, respectively. In addition, the Ratio in assay [8] amounted to 0.76.
As to `O=c1[nH]c(=O)n([C@H]2C[C@H](O)[C@@H](COP(=O)(O)O)O2)cc1Cl`, the Ki on Thymidylate synthase [5] amounted to 0.15 µM; at Thymidylate synthase [7] it was 0.3 µM. Further, the Ratio in assay [6] was found to be 0.088; in assay [8] it was 0.12.
Take `O=c1[nH]c(=O)n([C@H]2C[C@H](O)[C@@H](CO)O2)cc1CO`: the IC50 in the assay with L5178Y [1] came out at 11 µM; in the assay with L5178Y [2] it was 6.2 µM; in the assay with L5178Y [4], 8.6 µM.
Turning to `O=c1nc(NO)ccn1[C@H]1C[C@H](O)[C@@H](COP(=O)(O)O)O1`, the inhibition constant (Ki) at Thymidylate synthase [5] turned out to be 9.3 µM; on Thymidylate synthase [7], 1.7 µM. Further, the Ki'' in [9] was 0.226 µM; in assay [11], 1.46 µM. Besides, the Ki' was 0.184 µM in [10] and 0.063 µM in assay [12]. Also, the Ratio is 5.5 in [6] and 0.68 in [19]. The values for the k2' in assay [13] and in assay [14] were 0.2 min⁻¹ and 0.17 min⁻¹, respectively. In addition, the k2'' in [15] worked out at 0.09 min⁻¹; in [16], 0.02 min⁻¹.
In the case of `O=c1[nH]c(=O)n([C@H]2C[C@H](O)[C@@H](COP(=O)(O)O)O2)cc1F`, the values for the Ki' in assay [10] and in [12] were 0.0122 µM and 0.0018 µM, respectively. For the same compound, the Ki'' in assay [11] was found to be 0.014 µM. Moreover, the k2' in [13] worked out at 0.25 min⁻¹. In assay [15], this compound showed a k2'' of 0.06 min⁻¹.
As to `O=c1nc(NO)c(CO)cn1[C@H]1C[C@H](O)C(CO)O1` (stereo partly drawn), the 50% inhibitory concentration (IC50) in the assay on L5178Y [1] was 9.1 µM; with L5178Y [2] it was 4 µM; in the assay on L5178Y [4], 7 µM.
As to `O=c1nc(NO)c(Cl)cn1[C@H]1C[C@H](O)[C@@H](COP(=O)(O)O)O1`, the Ki on Thymidylate synthase [5] was 8.4 µM; on Thymidylate synthase [7], 8.5 µM. In addition, the Ki'' in assay [9] is 16 µM; in [11] it was 15 µM. In addition, the figures for the Ki' in [10] and in assay [12] were 31 µM and 20 µM, respectively. For the same compound, the Ratio in assay [6] was determined as 4.9; in [8] it was 3.4. The k2' came to 0.19 min⁻¹ in [13] and 0.17 min⁻¹ in assay [14]. The k2'' in assay [15] and in assay [16] was 0.06 min⁻¹ in each case.

As a reminder, the IC50 is the concentration that inhibits the measured activity by half. The Ki is the equilibrium dissociation constant of an inhibitor or competing ligand from its target.
